This is an account of results in PMC6319658 (Journal of natural products, 2018).

One series deals with MEK. In words: MEK1 kinase activity assay. Format: biochemical. The conditions noted are these: 10 μM compound; data not shown.
Series [1] concerns Colo205 cells that harbor the V600E B-Raf mutation. Put plainly: Western blot analysis of ERK signaling cascade proteins in Colo205 cells. In kind it is cell-based, human. The conditions noted are these: for ERK protein levels / total protein levels of B-Raf, C-Raf, and MEK: 18 h treatment. In general terms: A western blot detects proteins with antibodies after separation by electrophoresis.

In series [2] the test system is 60 human tumor cell lines. Put plainly: NCI-60 cell line screening assay. Format: cell-based. The conditions noted are these: for pattern of cytotoxicity at the GI50 level: NCI-60 screen; for growth suppression of cell lines that harbor the B-Raf V600E mutation: Colo205 colon, MALM-3M, SK-MEL-5, MDA-MB-435 melanoma cell lines. Put shortly: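 Test compounds were submitted as DMSO solutions to the NCI-60 screen for cytotoxicity across 60 human tumor cell lines. The response patterns were analysed with bioinformatics tools on the public CellMiner site.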

A further series concerns B-Raf. In words: Raf kinase catalytic activity assay. In kind it is biochemical. To be noted: 10 μM compound; data not shown.
The test system of the next series is ERK. In words: ERK kinase catalytic activity assay. Format: biochemical. The conditions noted are these: data not shown.
A further series has as its system C-Raf. In words: Raf kinase catalytic activity assay. In kind it is biochemical. The conditions noted are these: 10 μM compound; data not shown.
For another series, the system named is cells. The conditions noted are these: cited from earlier work.
For series [3], the system named is SUMO conjugation enzymatic cascade. Format: biochemical. To be noted: read-out: IC50, inhibition of SUMOylation of a substrate peptide; in vitro electrophoretic mobility shift assay. For orientation: A gel shift assay detects complexes by their altered migration in electrophoresis.

Turning to `N=C1C2=C(NCC[S+]2[O-])C(=O)c2[nH]cc(CO)c21` (stereo not drawn) [Compound 4, macrophilone D], the “inhibition of kinase catalytic activity of MEK” value (shortened to “inhibition … of MEK”) in the series with MEK was “no reduction in kinase activity”. For the same molecule, the “phosphorylation (activation) of MEK and ERK” value in series [1] (1 μM) is recorded as “increased phosphorylation”. In addition, in series [1] (10 μM), the ERK protein levels result is “no corresponding loss”; the “total protein levels of B-Raf, C-Raf, and MEK” value (shortened to “total protein levels of B-Raf”) is “striking reductions”. Further, the “pattern of cytotoxicity at the GI50 level” value (from here on “pattern of cytotoxicity”) in series [2] is “selective cytotoxicity”. Besides, the “inhibition of kinase catalytic activity of B-Raf” value (“inhibition … of B-Raf” below) in the series on B-Raf was “no reduction in kinase activity”. Moreover, in the series with ERK, the “inhibition of kinase catalytic activity of ERK” value (shortened to “inhibition … of ERK”) is “no reduction in kinase activity”. Further, the “inhibition of kinase catalytic activity of C-Raf” value (shortened to “inhibition … of C-Raf”) with C-Raf is on record as “no reduction in kinase activity”.

`CSC1=C(N)C(=O)c2[nH]cc(CO)c2C1=N` [Compound 1, macrophilone A]: in the series with MEK, the “inhibition … of MEK” value was “no reduction in kinase activity”. Besides, the “total protein levels of B-Raf” value in series [1] (1 μM) is given as “effective at reducing these proteins”. For the same molecule, in series [1] (10 μM), the ERK protein levels result is “no corresponding loss”; the “total protein levels of B-Raf” value is listed as “striking reductions”. Further, in series [2], the “growth suppression of cell lines that harbor the B-Raf V600E mutation” value was “most potent” and the “pattern of cytotoxicity” value is on record as “selective cytotoxicity”. In addition, the “inhibition … of B-Raf” value with B-Raf was “no reduction in kinase activity”. Further, the “inhibition … of ERK” value with ERK is given as “no reduction in kinase activity”. Further, the “inhibition … of C-Raf” value in the series on C-Raf is “no reduction in kinase activity”. Further, the “reactive oxygen species (ROS) in cells” value in the series with cells is given as “increase in reactive oxygen species”.

For `CN(C)CCOc1ccc(-c2nc(-c3ccc4c(c3)CC/C4=N\O)c(-c3ccncc3)[nH]2)cc1` [SB-590885, reference compound], in series [1] (positive control), the “phosphorylation of MEK and subsequent activation of ERK” value was “blocked phosphorylation of MEK”; the “total protein concentrations in the pathway” value is “no significant impact”.

Broadly, the IC50 is the concentration needed to halve the response being measured. In the case of `O=C1C2=C(SCCN2)C2=NCCc3c[nH]c1c32` [Compound 6, macrophilone F], in series [3], the IC50 was over 100 µM.

Consider `N=C1C2=C(NCCS2)C(=O)c2[nH]cc(CO)c21` [Compound 3, macrophilone C], for which the “inhibition … of MEK” value in the series on MEK is listed as “no reduction in kinase activity”. The “phosphorylation (activation) of MEK and ERK” value in series [1] (1 μM) is reported as “increased phosphorylation”. In addition, in series [1] (10 μM), the ERK protein levels entry is “no corresponding loss”; the “total protein levels of B-Raf” value is “striking reductions”. In series [2], the “growth suppression of cell lines that harbor the B-Raf V600E mutation” value is recorded as “most potent” and the “pattern of cytotoxicity” value is “selective cytotoxicity”. Further, in the series on B-Raf, the “inhibition … of B-Raf” value is “no reduction in kinase activity”. For the same molecule, the “inhibition … of ERK” value in the series on ERK was “no reduction in kinase activity”. Besides, the “inhibition … of C-Raf” value in the series with C-Raf was “no reduction in kinase activity”.
